Test results: ChEMBL document CHEMBL4261638, “Synthesis and in vitro evaluation of diverse heterocyclic diphenolic compounds as inhibitors of DYRK1A” (Bioorg Med Chem, 2018)

Tests used:
[1] = biological target: Dual specificity tyrosine-phosphorylation-regulated kinase 1A (Homo sapiens) (UniProt Q13627); assay: Inhibition of N-terminal His-tagged human Dyrk1A (126 to 490 residues) expressed in Escherichia coli BL21 (DE3) cells at 10 uM using Woodtide as substrate assessed as remaining enzyme activity after 10 mins in presence of [gamma-32P]-ATP by microbeta scintillation counting method
Summary of the method: (§1)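 Recombinant DYRK1A kinase assay with Woodtide as the peptide substrate and ATP at 100 μM. Each compound was tested at two concentrations, 1 μM and 10 μM. Results are given as the percentage of DYRK1A activity remaining relative to the uninhibited enzyme.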

[2] = biological target: Dual specificity tyrosine-phosphorylation-regulated kinase 1A (Homo sapiens) (UniProt Q13627); assay: Inhibition of N-terminal His-tagged human Dyrk1A (126 to 490 residues) expressed in Escherichia coli BL21 (DE3) cells at 1 uM using Woodtide as substrate assessed as remaining enzyme activity after 10 mins in presence of [gamma-32P]-ATP by microbeta scintillation counting method; summary of the method: as §1

Row | Structure (SMILES) | Activity [1] [%] | Activity [2] [%]
1 | Oc1ccc2c(c1)CNc1cc(O)ccc1N2 | 113 | 104
2 | Oc1ccc(-c2nnc3cncc(OCCc4cccc(O)c4)n23)cc1 | 91 | 94
3 | Nc1nc2ccc(-c3ccc(O)cc3)cc2n1-c1ccc(O)cc1 | 43 | 74
4 | Oc1ccc(-c2ccnc(-c3cc(-c4ccc(O)cc4)n[nH]3)c2)cc1 | 9 | 64
5 | CC(=O)Nc1nc2ccc(-c3ccc(O)cc3)cc2n1-c1ccc(O)cc1 | 107 | 106
6 | Oc1ccc(-c2cnc3[nH]cc(-c4ccc(O)cc4)c3c2)cc1 | 3.3 | 3.3
7 | Oc1ccc(-c2nc[nH]c2-c2ccc(O)cc2)cc1 | 79 | 100
8 | Oc1ccc(-c2cnc3nccc(-c4ccc(O)cc4)c3c2)cc1 | 30 | 67
9 | O=C(Nc1cccc(O)c1)c1cncc2nnc(-c3ccc(O)cc3)n12 | 102 | 104
10 | Oc1ccc(-c2ccc(-c3cc(-c4ccc(O)cc4)n[nH]3)nc2)cc1 | 98 | 110
11 | Oc1ccc(-c2ccnc(-c3cc(-c4ccc(O)cc4)ccn3)c2)cc1 | 83 | 90
12 | Oc1ccc(CCOc2cncc3nnc(-c4ccc(O)cc4)n23)cc1 | 99 | 94
13 | O=C(Nc1ccc(O)cc1)c1cncc2nnc(-c3ccc(O)cc3)n12 | 99 | 99
